ChEMBL document CHEMBL3297722, “Design, synthesis and docking studies of some novel (R)-2-(4'-chlorophenyl)-3-(4'-nitrophenyl)-1,2,3,5-tetrahydrobenzo[4,5] imidazo [1,2-c]pyrimidin-4-ol derivatives as antitubercular agents” (Eur J Med Chem, 2014)
Converted amounts (≈) assume the structure as drawn.

Key:
[1] = test system: Mycobacterium tuberculosis; assay: Antitubercular activity against Mycobacterium tuberculosis H37Rv ATCC 27294 in GAST/Fe medium after 1 week by broth microdilution method; format: functional; details: H37Rv ATCC 27294, 168 h
Procedure, shortened: (§1)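 Two-fold serial dilutions from DMSO stocks added to medium; equal volume of H37Rv diluted to 10,000 cells/mL in the same medium. DMSO-only wells; isoniazid positive control. 37 °C; growth read by inverted enlarging mirror. Quadruplicate. MIC = lowest concentration completely inhibiting growth.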

[2] = test system: Mycobacterium tuberculosis; assay: Antitubercular activity against Mycobacterium tuberculosis H37Rv ATCC 27294 in GAST/Fe medium after 2 weeks by broth microdilution method; format: functional; details: H37Rv ATCC 27294, 336 h; procedure, shortened: as §1
[3] = test system: Mycobacterium tuberculosis; assay: Antitubercular activity against Mycobacterium tuberculosis H37Rv ATCC 27294 in 7H9/ADC/Tween medium after 1 week by broth microdilution method; format: functional; details: H37Rv ATCC 27294, 168 h; procedure, shortened: as §1
[4] = test system: Mycobacterium tuberculosis; assay: Antitubercular activity against Mycobacterium tuberculosis H37Rv ATCC 27294 in 7H9/ADC/Tween medium after 2 weeks by broth microdilution method; format: functional; details: H37Rv ATCC 27294, 336 h; procedure, shortened: as §1
[5] = Cytotoxicity against African green monkey Vero cells assessed as survival at 50 ug/ml after 48 hrs by Cell-Titre Blue assay; format: cell-based; details: chlorocebus sabaeus, read-out: Survival
Procedure, shortened: (§2)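 Vero cells in DMEM with 10% FBS, seeded at 20,000 cells/well and left to adhere overnight at 37 °C, 5% CO2. Medium then replaced with fresh medium containing compound, 48 h. Cell-Titer Blue added for a further 2 h; OD read at 560 nm. % survival = OD test/OD of DMSO-medium control ×100.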

[6] = Cytotoxicity against African green monkey Vero cells assessed as survival at 25 ug/ml after 48 hrs by Cell-Titre Blue assay; format: cell-based; details: chlorocebus sabaeus, read-out: Survival; procedure, shortened: as §2

Q: With `OC1=C2Nc3ccccc3N2CN(c2ccc(Br)cc2)[C@@H]1c1ccc(O)cc1` as the compound, how does the MIC [1] read?
A: 75 µg/mL (≈ 172 µM)

Q: And the MIC [2]?
A: 75 µg/mL (≈ 172 µM)

Q: What about the MIC [3] of the same compound?
A: ≥ 100 µg/mL

Q: And the MIC [4]?
A: > 100 µg/mL

Q: Which MIC [1] does the source give for `COc1ccccc1N1CN2C(=C(O)[C@H]1c1ccccc1O)Nc1ccccc12` here?
A: 19 µg/mL (≈ 49 µM)

Q: What about the MIC [2] of the same compound?
A: 25 µg/mL (≈ 64.5 µM)

Q: What about the MIC [3] of the same compound?
A: 50 µg/mL (≈ 129 µM)

Q: And the MIC [4]?
A: 75 µg/mL (≈ 194 µM)

Q: What about the viability at 48 h, 50 ug/ml [5] of the same compound?
A: 69%

Q: And the viability at 48 h, 25 ug/ml [6]?
A: 63%

Q: Which MIC [1] does the source give for `Cc1cccc(C)c1N1CN2C(=C(O)[C@H]1c1ccc(O)cc1)Nc1ccccc12` here?
A: 6.25 µg/mL (≈ 16.2 µM)

Q: What about the MIC [2] of the same compound?
A: 9.4 µg/mL (≈ 24.4 µM)

Q: And the MIC [3]?
A: 12.5 µg/mL (≈ 32.4 µM)

Q: What about the MIC [4] of the same compound?
A: 19 µg/mL (≈ 49.3 µM)

Q: What about the viability at 48 h, 50 ug/ml [5] of the same compound?
A: 63%

Q: And the viability at 48 h, 25 ug/ml [6]?
A: 66%

Q: For `O=[N+]([O-])c1ccc([C@@H]2C(O)=C3Nc4ccccc4N3CN2c2ccc(Cl)cc2)cc1`, which MIC [1] is on record?
A: 100 µg/mL (≈ 238 µM)

Q: And the MIC [2]?
A: > 100 µg/mL

Q: And the MIC [3]?
A: > 100 µg/mL

Q: And the MIC [4]?
A: > 100 µg/mL

Q: Which results are given for `NNC(=O)c1ccncc1` [ISONIAZID]?
A: MIC [1]: 0.02 µg/mL (≈ 0.146 µM); MIC [2]: 0.02 µg/mL (≈ 0.146 µM); MIC [3]: 0.02 µg/mL (≈ 0.146 µM); MIC [4]: 0.02 µg/mL (≈ 0.146 µM); viability at 48 h, 50 ug/ml [5]: 100%; viability at 48 h, 25 ug/ml [6]: 100%

Q: With `OC1=C2Nc3ccccc3N2CN(c2cc(Cl)cc(Cl)c2)[C@@H]1c1ccccc1Cl` as the compound, how does the MIC [1] read?
A: > 100 µg/mL

Q: What about the MIC [2] of the same compound?
A: > 100 µg/mL

Q: And the MIC [3]?
A: ≥ 100 µg/mL

Q: What about the MIC [4] of the same compound?
A: > 100 µg/mL

Q: For `COc1ccc([C@@H]2C(O)=C3Nc4ccccc4N3CN2c2cc(Cl)cc(Cl)c2)cc1OC`, which MIC [1] is on record?
A: 100 µg/mL (≈ 213 µM)

Q: What about the MIC [2] of the same compound?
A: > 100 µg/mL

Q: And the MIC [3]?
A: > 100 µg/mL

Q: What about the MIC [4] of the same compound?
A: > 100 µg/mL

Q: For `O=[N+]([O-])c1ccc(N2CN3C(=C(O)[C@H]2c2ccccc2[N+](=O)[O-])Nc2ccccc23)cc1`, which MIC [1] is on record?
A: 37 µg/mL (≈ 85.8 µM)

Q: And the MIC [2]?
A: 37 µg/mL (≈ 85.8 µM)

Q: What about the MIC [3] of the same compound?
A: 37 µg/mL (≈ 85.8 µM)

Q: What about the MIC [4] of the same compound?
A: 50 µg/mL (≈ 116 µM)

Q: And the viability at 48 h, 50 ug/ml [5]?
A: 61%

Q: And the viability at 48 h, 25 ug/ml [6]?
A: 53%

Q: With `OC1=C2Nc3ccccc3N2CN(c2cc(Cl)cc(Cl)c2)[C@@H]1c1ccc(Cl)cc1` as the compound, how does the MIC [1] read?
A: 37 µg/mL (≈ 83.2 µM)

Q: And the MIC [2]?
A: 50 µg/mL (≈ 112 µM)

Q: And the MIC [3]?
A: 100 µg/mL (≈ 225 µM)

Q: What about the MIC [4] of the same compound?
A: ≥ 100 µg/mL

Q: What about the viability at 48 h, 50 ug/ml [5] of the same compound?
A: 69%

Q: And the viability at 48 h, 25 ug/ml [6]?
A: 63%

Q: With `COc1ccc([C@@H]2C(O)=C3Nc4ccccc4N3CN2c2ccc(OC)cc2)cc1` as the compound, how does the MIC [1] read?
A: 50 µg/mL (≈ 125 µM)

Q: What about the MIC [2] of the same compound?
A: 75 µg/mL (≈ 187 µM)

Q: What about the MIC [3] of the same compound?
A: 100 µg/mL (≈ 249 µM)

Q: And the MIC [4]?
A: ≥ 100 µg/mL

Q: For `COc1ccccc1[C@@H]1C(O)=C2Nc3ccccc3N2CN1c1c(C)cccc1C`, which MIC [1] is on record?
A: 100 µg/mL (≈ 250 µM)

Q: What about the MIC [2] of the same compound?
A: 100 µg/mL (≈ 250 µM)

Q: What about the MIC [3] of the same compound?
A: 50 µg/mL (≈ 125 µM)

Q: And the MIC [4]?
A: > 100 µg/mL

Q: For `COc1ccc(N2CN3C(=C(O)[C@H]2c2cccc(Br)c2)Nc2ccccc23)cc1`, which MIC [1] is on record?
A: > 100 µg/mL

Q: And the MIC [2]?
A: > 100 µg/mL

Q: What about the MIC [3] of the same compound?
A: > 100 µg/mL

Q: And the MIC [4]?
A: > 100 µg/mL

Q: Which MIC [1] does the source give for `OC1=C2Nc3ccccc3N2CN(c2c(Cl)cccc2Cl)[C@@H]1c1cccc(O)c1` here?
A: 6.25 µg/mL (≈ 14.7 µM)

Q: What about the MIC [2] of the same compound?
A: 9.4 µg/mL (≈ 22.1 µM)

Q: What about the MIC [3] of the same compound?
A: 37 µg/mL (≈ 86.8 µM)

Q: What about the MIC [4] of the same compound?
A: 50 µg/mL (≈ 117 µM)

Q: What about the viability at 48 h, 50 ug/ml [5] of the same compound?
A: 61%

Q: What about the viability at 48 h, 25 ug/ml [6] of the same compound?
A: 63%

Q: What does the source list for `Cc1ccc([C@@H]2C(O)=C3Nc4ccccc4N3CN2c2c(C)cccc2C)c(N)c1C`?
A: MIC [1]: 37 µg/mL (≈ 89.7 µM); MIC [2]: 75 µg/mL (≈ 182 µM); MIC [3]: 100 µg/mL (≈ 242 µM); MIC [4]: > 100 µg/mL; viability at 48 h, 50 ug/ml [5]: 73%; viability at 48 h, 25 ug/ml [6]: 64%

Q: With `COc1ccccc1[C@@H]1C(O)=C2Nc3ccccc3N2CN1c1cc(Cl)cc(Cl)c1` as the compound, how does the MIC [1] read?
A: 50 µg/mL (≈ 114 µM)

Q: And the MIC [2]?
A: 100 µg/mL (≈ 227 µM)

Q: What about the MIC [3] of the same compound?
A: 100 µg/mL (≈ 227 µM)

Q: What about the MIC [4] of the same compound?
A: 100 µg/mL (≈ 227 µM)

Q: With `COc1ccc(N2CN3C(=C(O)[C@H]2c2cccc(-c4ccccn4)c2)Nc2ccccc23)cc1` as the compound, how does the MIC [1] read?
A: 12.5 µg/mL (≈ 27.9 µM)

Q: What about the MIC [2] of the same compound?
A: 19 µg/mL (≈ 42.4 µM)

Q: What about the MIC [3] of the same compound?
A: ≥ 100 µg/mL

Q: And the MIC [4]?
A: > 100 µg/mL

Q: And the viability at 48 h, 50 ug/ml [5]?
A: 56%

Q: What about the viability at 48 h, 25 ug/ml [6] of the same compound?
A: 66%

Q: Which MIC [1] does the source give for `O=[N+]([O-])c1ccc(N2CN3C(=C(O)[C@H]2c2cccc([N+](=O)[O-])c2)Nc2ccccc23)cc1` here?
A: 3.13 µg/mL (≈ 7.26 µM)

Q: And the MIC [2]?
A: 4.7 µg/mL (≈ 10.9 µM)

Q: What about the MIC [3] of the same compound?
A: 25 µg/mL (≈ 57.9 µM)

Q: And the MIC [4]?
A: 37 µg/mL (≈ 85.8 µM)

Q: What about the viability at 48 h, 50 ug/ml [5] of the same compound?
A: 69%

Q: What about the viability at 48 h, 25 ug/ml [6] of the same compound?
A: 66%

Q: What does the source list for `COc1ccc(O)c([C@@H]2C(O)=C3Nc4ccccc4N3CN2c2ccc(C(=O)O)cc2)c1`?
A: MIC [1]: > 100 µg/mL; MIC [2]: > 100 µg/mL; MIC [3]: > 100 µg/mL; MIC [4]: > 100 µg/mL
